Tests used:
B. subtilis XPRT [1] = target: T1, B. subtilis XPRT (Bacillus subtilis, UniProt P42085); assay: DRaCALA binding of 32P-labeled alarmones to XPRT; details: for nH (Hill coefficient from binding curve): DRaCALA binding curve, ± standard error
In short: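 Purified hexahistidine-tagged B. subtilis XPRT at varied concentrations was mixed with 32P-labelled alarmone in 20 mM HEPES pH 8, 100 mM NaCl, 10 mM MgCl2. The label was added at 1:50–1:100 of the first synthesis elution fraction. After 10 min at room temperature, aliquots were spotted on nitrocellulose, dried ≥20 min and phosphorimaged. Fraction bound was edge-corrected and fitted to Y = (Bmax × X^h)/(Kd^h + X^h).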

B. subtilis XPRT [2] = target: T1, B. subtilis XPRT; assay: XPRT activity assay; format: biochemical; details: 1 mM PRPP, 50 μM xanthine; ± standard error
In short: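 Xanthine started the reaction, and XMP was followed at A252 for 10 min (Δε 5350 M−1cm−1). Initial-velocity slopes were normalized to uninhibited controls and fitted to Y = 1/(1 + (X/IC50)^n), with n reported as napp.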

XPRT = XPRT (Bacillus subtilis, UniProt P42085); assay: XPRT interaction with ppApp; format: binding; details: data not shown
Sequence of XPRT (P42085 whole entry): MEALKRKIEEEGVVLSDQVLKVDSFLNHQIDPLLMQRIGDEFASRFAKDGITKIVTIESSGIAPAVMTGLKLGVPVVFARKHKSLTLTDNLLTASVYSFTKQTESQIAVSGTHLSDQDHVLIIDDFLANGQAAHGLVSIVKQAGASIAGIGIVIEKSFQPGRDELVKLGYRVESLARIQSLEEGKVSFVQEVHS

B. subtilis XPRT [3] = target: T1, B. subtilis XPRT; assay: Size exclusion chromatography of XPRT with ppGpp in the mobile phase; details: 35 μM ppGpp in the mobile phase, XPRT at 10 or 20 μM
In short: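 Untagged (TEV-cleaved) XPRT at 10 or 20 μM was run on a Superose 12 column at 0.25 mL/min. The mobile phase was 20 mM HEPES pH 8, 300 mM NaCl, 10 mM MgCl2, with ppGpp at 35 μM final, after equilibration with ≥1 column volume. A280 traces were baseline-normalized. Predicted retention volumes (monomer 13.58, dimer 12.41) came from the 21038 Da molecular weight and a column standard curve.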

B. subtilis XPRT [4] = target: T1, B. subtilis XPRT; assay: biochemical
(p)ppGpp^0 B. subtilis = assay: GTP levels by thin layer chromatography of 32P-orthophosphate-labeled cells; format: cell-based, Bacillus subtilis
B. subtilis = B. subtilis viability assay; format: cell-based, Bacillus subtilis; details: (p)ppGpp^0 xpt mutant B. subtilis, 1 mM xanthine
In short: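 Strains were taken from single colonies, resuspended in S7 plus VILMTH amino acids, and spread on Spizizen casamino-acid agar for about 16 h at 30 °C. Cells were collected, diluted to OD600 0.01 in S7+VILMTH and grown to OD600 ≈ 0.2. After a t=0 sample, cultures were split and given 1 mM xanthine or water. Sampling was at 30, 60 and 120 min. Ten-fold dilutions were plated on LB for CFU/mL, in triplicate.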

T1 sequence (P42085 whole entry): as above

SMILES	Kd (B. subtilis XPRT [1]) [µM]	nH (Hill coefficient from binding curve) (B. subtilis XPRT [1])	napp (apparent Hill coefficient from inhibition curve) (B. subtilis XPRT [2])	also measured
Nc1nc2c(ncn2[C@@H]2O[C@H](COP(=O)(O)O)[C@@H](OP(=O)(O)OP(=O)(O)O)[C@H]2O)c(=O)[nH]1 [pGpp]	0.76 ± 0.04	2.3 ± 0.2	1.6 ± 0.1	–
Nc1ncnc2c1ncn2[C@@H]1O[C@H](COP(=O)(O)OP(=O)(O)O)[C@@H](OP(=O)(O)OP(=O)(O)O)[C@H]1O [ppApp]	–	–	–	interaction with XPRT (XPRT): does not interact
Nc1nc2c(ncn2[C@@H]2O[C@H](COP(=O)(O)OP(=O)(O)O)[C@@H](OP(=O)(O)OP(=O)(O)O)[C@H]2O)c(=O)[nH]1 [ppGpp]	0.95 ± 0.03	2.1 ± 0.1	1.7 ± 0.1	effect on XPRT oligomeric state (B. subtilis XPRT [3]): stabilized the dimeric XPRT population
Nc1nc2c(ncn2[C@@H]2O[C@H](COP(=O)(O)OP(=O)(O)OP(=O)(O)O)[C@@H](OP(=O)(O)OP(=O)(O)O)[C@H]2O)c(=O)[nH]1 [pppGpp]	9.6 ± 2.2	1.3 ± 0.2	1.5 ± 0.1	Ki (B. subtilis XPRT [4]): 2.5 µM
O=c1[nH]c(=O)c2nc[nH]c2[nH]1 [xanthine]	–	–	–	increase in (p)ppGpp^0 GTP levels ((p)ppGpp^0 B. subtilis; (p)ppGpp^0 B. subtilis during growth with xanthine): ~ 6 fold; GTP levels ((p)ppGpp^0 B. subtilis; (p)ppGpp^0 vs wild type B. subtilis, 1 mM xanthine, 30 min): elevated relative to wild type; viability (colony forming units) (B. subtilis): unaffected

— paper PMC7323586 (Journal of molecular biology, 2020)
